Screens from PubChem BioAssay.
Only some compounds are listed: those with a hit (about 1.8% of all), similar ones and a draw of the others.
mABHD4 FP = inhibitors of mouse ABHD4 | Q8VD66 | purified mABHD4, FP-Rh probe fluorescence polarization | inhibition, % at 8.92 µM | 0.54% of 370,000 active | AID 720543;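 active = inhibition exceeding the mean over every tested compound plus 3 SD, cut at about 30% in these data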;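 note: 0% = plate median of compound wells and 100% = S159A mutant with DMSO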
Target sequence (Q8VD66 whole entry, looked up): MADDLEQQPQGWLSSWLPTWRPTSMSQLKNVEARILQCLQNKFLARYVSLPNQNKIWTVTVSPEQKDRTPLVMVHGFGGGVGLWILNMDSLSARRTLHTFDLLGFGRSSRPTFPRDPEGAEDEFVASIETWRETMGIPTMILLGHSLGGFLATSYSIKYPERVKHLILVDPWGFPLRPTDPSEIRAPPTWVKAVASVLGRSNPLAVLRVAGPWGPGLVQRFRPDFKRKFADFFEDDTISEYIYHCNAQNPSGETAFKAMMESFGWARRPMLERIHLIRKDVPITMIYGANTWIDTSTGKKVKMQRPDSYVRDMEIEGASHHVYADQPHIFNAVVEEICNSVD
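Assay system: Wild-type mouse ABHD4 protein | Medium: HEPES pH 7.0 buffer, 150 mM NaCl, 0.01% Pluronic F-127 | Incubation: Enzyme–compound pre-incubation 45 min, then probe 60 min, both 25 °C | Technique: Fluorescence polarization with parallel and perpendicular emission, 525/598 nm | Evaluation: % inhibition of FP-Rh probe binding versus controls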
HTRA1 inhibitor = inhibitors of human serine peptidase HTRA1 | Q92743 | recombinant HTRA1, FP-rhodamine activity-based probe, fluorescence polarization | inhibition, % at 5.96 µM | 0.5% of 340,000 active; in the data active = inhibition above about 36%;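 note: 0% = enzyme with DMSO and 100% = wells lacking enzyme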
TCR-CD3 inh = human TCR-CD3 binding inhibition. TAMRA-labeled TCR probe fluorescence, biochemical. inhibition, % at 9.4 µM. 0.37% of 360,000 active. AID 651800; in the data active = inhibition above about 19%;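 note: recombinant mutant TCR 2C K166C tagged with TAMRA read by polarization; 0% = receptor in buffer alone and 100% = receptor with positive control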
Tn6 DDE FP = disrupts Tn6 cyclic peptide binding to fibrin D-Dimer-E complex; inhibition, % at 8.3 µM; 0.21% of 370,000 active; Fibrin DD(E) TRITC-Tn6 fluorescence polarization displacement; P02675;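 active = inhibition above a per-campaign cutoff: mean of compounds within control limits plus 3 SD, cut at about 15% in these data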;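 note: 0% = median of all compound wells on the plate and 100% = blocking peptide control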
DDE Tn7 FP inh = disrupts Tn7 cyclic peptide binding to fibrin D-Dimer-E complex; FP displacement of FITC-Tn7 peptide from fibrin DD(E); 0% = median of compound wells per plate; inhibition, % at 8.3 µM; 0.13% of 370,000 active; AID 720508;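 active = inhibition above the mean of compounds falling within the control limits plus 3 SD of them, cut at about 14% in these data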;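 note: 0% = plate median of compound wells and 100% = 10 µM Aha-Tn7 peptide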
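Assay system: Human clot-derived fibrin DD(E) complex | Buffer or medium: Tris/NaCl/CaCl2 buffer, pH 7.8 | Repeats: One replicate per compound | Benchmarks: Aha-Tn7 high control | Measure: % inhibition scaled between sample-field median and high-control FP | Schedule: 10 min plus 3 h, room temperature | Signal: Fluorescence polarization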
SIAE inh = inhibitors of human sialic acid acetylesterase SIAE; 0.69% of 370,000 active; inhibition, % at 9.66 µM; Q9HAT2; SIAE FP-Rh probe binding, fluorescence polarization;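 active = inhibition above a cutoff: mean of compounds within the control limits plus 3 SD of those, cut at about 17% in these data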;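 note: 0% = plate median of compound wells and 100% = probe without SIAE protein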
DDE Tn6 FP ctr = DD(E)-Tn6 binding inhibition, counter-screen | shares compounds with Tn6 DDE FP | Fibrin DD(E), TRITC-Tn6 fluorescence polarization displacement; 0% = median of compound wells, not DMSO | inhibition, % at 8.3 µM | 2% of 680 active | AID 720621;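 active = inhibition above the mean of test compounds lying between the control limits plus 3 SD of those, cut at about 14% in these data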;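 note: 0% = median of compound wells and 100% = wells with Aha-Tn7 blocking peptide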
Tn6 DDE conf = DD(E)-Tn6 binding inhibition, FP confirmation. FP displacement of TRITC-Tn6 peptide from DD(E); 0% = per-plate median of test wells. shares compounds with Tn6 DDE FP. 10% of 680 active. inhibition, % at 8.3 µM. AID 720631;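 active = inhibition above the mean of compounds lying within the control limits plus 3 SD, cut at about 16% in these data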;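 note: 100% = high control wells holding a competing inhibitor peptide at 10 µM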
An asterisk follows results filed as active; x = not tested or not shown.

SMILES	mABHD4 FP	HTRA1 inhibitor	TCR-CD3 inh	Tn6 DDE FP	DDE Tn7 FP inh	SIAE inh	DDE Tn6 FP ctr	Tn6 DDE conf
O=C(NN=Cc1cccc(OCc2ccccc2)c1)c1cc(-c2ccc(Cl)cc2)n[nH]1	-69.2	x	x	22.4*	-4.2	-128.6	2.1	-1.0
O=C(C1CCN(S(=O)(=O)c2ccccc2)CC1)N1CCN(c2ccccc2)CC1	5.0	-3.0	4.5	15.4*	6.2	-0.8	-1.0	-1.2
CCOC(=O)CC[C@@H]1CC[C@]2(CCCN(C(=O)c3cccnc3)C2)O1	3.4	x	x	-3.2	2.6	0.1	x	x
CCn1c(SCC(=O)Nc2ccccc2-c2ccccc2)nnc1-c1ccc(Cl)cc1	1.9	x	x	2.8	4.5	1.1	x	x
O=C(c1cccc(I)c1)N1CCC(Oc2cccnc2)CC1	2.8	x	x	-2.3	-3.9	1.4	x	x
COCCCNc1ncnc2c1sc1nc(-c3ccco3)c3c(c12)CC(C)(C)OC3	-16.7	-27.7	-5.0	18.1*	5.7	-10.7	-3.3	-11.8
CCCCCCCCCCCNC(=O)c1ccoc1C	-6.2	-13.0	-1.9	17.5*	0.4	0.7	9.1	2.9
Cc1nn(-c2ccccc2)cc1C(c1c(N)[nH]c(=S)[nH]c1=O)c1c(N)[nH]c(=S)[nH]c1=O	-2.9	-6.0	5.5	15.4*	1.1	-2.1	-7.1	-28.1
CCN(Cc1ccncc1)C(=O)C(CO)c1ccccc1 (configuration not stated)	3.2	3.2	6.9	20.2*	2.6	3.3	3.2	-8.0
CCOC(=O)N1CCN(C(=O)C[C@H]2C[C@@]3(C(=O)OC)C(=C[C@H](C4CCCC4)O[C@@H]3C)N(Cc3cccc4ccccc34)C2=O)CC1	-15.1	x	x	0.5	-0.4	0.1	x	x
COc1ccc(S(=O)(=O)N(C)CC(=O)Nc2ccccc2OC)cc1	-2.1	2.3	2.9	23.4*	5.7	5.0	5.0	-0.2
O=C(Cn1c(=O)[nH]c2ccsc2c1=O)N1CCN(c2ccc(F)cc2)CC1	1.5	x	3.4	15.5*	0.7	-1.0	2.1	-2.5
O=C(O)c1cccc(N/N=C/c2cccc3ccccc23)c1	9.6	2.1	8.2	-2.2	-1.2	3.6	x	x
Clc1cc2cccnc2c2ccccc12	7.3	-1.7	-8.0	8.0	0.3	-0.3	x	x
Cc1ccc(O)c(N=Nc2ccccc2)n1	-4.5	1.0	-2.1	16.0*	-4.3	-0.2	0.9	0.9
CCOc1ccc(-n2c(SCC(=O)Nc3ccc(S(=O)(=O)Nc4cc(C)nc(C)n4)cc3)nnc2-c2ccco2)cc1	-11.0	x	x	6.1	-4.6	-3.8	x	x
COc1ccc(-n2c(COc3ccccc3)nnc2SCc2nc3ccccc3[nH]2)cc1	-6.8	x	x	18.5*	5.4	-4.0	-1.7	-9.2
CC(CN1CCC(O)CC1)c1ccccc1 (configuration not stated)	-8.8	2.8	-4.5	-0.6	0.2	-5.9	x	x
O=C(COC(=O)CC1CC2CCC1C2)NC(=O)NCc1ccco1 (configuration not stated)	-2.3	18.1	11.9	19.5*	1.0	-0.4	0.9	-5.2
Cc1nn(-c2ccc(F)cc2)c2c1cc(C#N)c1nc3ccccc3n12	1.2	-3.2	3.6	16.2*	-1.1	5.5	0.3	-0.7
CSc1ccc(S(=O)(=O)N2CC(=O)Nc3ccccc32)cc1	1.4	-0.2	9.1	15.8*	-6.2	0.5	3.9	4.1
CC(=O)N1CCc2cc(S(=O)(=O)NCCC(=O)NCc3ccccc3)ccc21	4.9	x	x	17.6*	1.0	-4.2	0.7	-0.2
O=S(=O)(NCc1ccccc1)c1ccc(Cl)cc1	3.1	-5.8	1.7	2.5	0.4	1.2	x	x
CNc1nc(N)c([N+](=O)[O-])c(Nc2cccc(OC)c2)n1	1.7	x	x	-2.1	-9.5	-2.7	x	x
CCC1=NN(C(=O)c2ccc(Br)cc2)C(O)(c2ccccc2)C1 (configuration not stated)	0.3	19.2	10.9	0.0	6.9	-0.9	x	x
